Measurements gathered from unrelated publications.
Lines come from different studies, so protocols differ.
Effect on: cell growth or viability

COc1cc(-c2ccc(-c3ccc(C(=N)N)nc3)s2)cc(OC)c1OC  GI50 (SNB-19; SRB): 4730 nM
CC(C)=CCC[C@](C)(O)[C@H]1CC[C@]2(C)[C@@H]1[C@H](O)C[C@@H]1[C@@]3(C)CC[C@H](O[C@@H]4O[C@H](CO)[C@@H](O)[C@H](O)[C@H]4O[C@@H]4O[C@H](CO)[C@@H](O)[C@H](O)[C@H]4O)C(C)(C)[C@@H]3CC[C@]12C  IC80 (NCI-H358; MTT; 72 h): > 100000 nM
Cc1cc(C)cc(COc2cc3c(cc2OCc2cc(C)cc(C)c2)[C@H]2C[C@](O)(Cc4cn(Cc5cccnc5)nn4)C[C@H](C)N2CC3)c1  IC50 (ASPC1; MTT): 674 nM
COc1ccc(-c2ccc(-c3ccc(C(=N)N)nc3)s2)cc1  GI50 (SNB-19; SRB): 1720 nM
CCOC(=O)c1c(C)ncn1CC(c1cn(C)c2ccc([N+](=O)[O-])cc12)c1cn(C)c2ccc([N+](=O)[O-])cc12  inhibition (HaCaT; MTS; 20 µM, 24 h): 3.7%
Cc1cc(C)cc(COc2cc3c(cc2OCc2cc(C)cc(C)c2)[C@H]2C[C@](O)(Cc4cn(-c5ccccc5)nn4)C[C@H](C)N2CC3)c1  IC50 (ASPC1; MTT): 593 nM
COC(=O)c1c(C)ncn1CC(c1c[nH]c2ccc(C)cc12)c1c[nH]c2ccc(C)cc12  inhibition (HaCaT; MTS; 20 µM, 24 h): 12.2%
Cc1cc(C)cc(COc2cc3c(cc2OCc2cc(C)cc(C)c2)[C@H]2C[C@](O)(Cc4cn(Cc5cnccn5)nn4)C[C@H](C)N2CC3)c1  IC50 (ASPC1; MTT): 753 nM
C[C@@H](Oc1cc(-c2cnn(C3CCNCC3)c2)cnc1N)c1c(Cl)ccc(F)c1Cl  inhibition (KARPAS-299; MTT; 0.008 µg/mL, 72 h): 27.5%
N=C(N)c1ccc(OCCCCCOc2ccc(C(=N)N)cc2)cc1  inhibition (HaCaT; MTS; 20 µM, 24 h): 11.2%
Cc1cc(C)cc(COc2cc3c(cc2OCc2cc(C)cc(C)c2)[C@H]2C[C@](O)(Cc4cn(CCOCCOCCOCC(=O)N[C@H](C(=O)N5C[C@H](O)C[C@H]5C(=O)NCc5ccc(-c6scnc6C)cc5)C(C)(C)C)nn4)C[C@H](C)N2CC3)c1  IC50 (ASPC1; MTT): 730 nM
CCOC(=O)c1cn(CC(c2cn(C)c3ccc(C)cc23)c2cn(C)c3ccc(C)cc23)c(C)c1C(=O)OC  inhibition (HaCaT; MTS; 20 µM, 24 h): 9.5%
Cc1cc(C)cc(COc2cc3c(cc2OCc2cc(C)cc(C)c2)[C@H]2C[C@](O)(Cc4cn(CC56CC7CC(CC(C7)C5)C6)nn4)C[C@H](C)N2CC3)c1  IC50 (ASPC1; MTT): 516 nM
COc1cccc(Oc2ccccc2NC(=O)CNC(=O)c2cccc3ccccc23)c1  GI50 (SNB-19; SRB; 48 h): 617 nM
COC(=O)c1c(C)ncn1CC(c1c[nH]c2cc(Br)ccc12)c1c[nH]c2cc(Br)ccc12  inhibition (HaCaT; MTS; 20 µM, 24 h): 28.8%
Cc1cc(Nc2ncc(Cl)c(Nc3ccccc3S(=O)(=O)C(C)C)n2)c(OC(C)C)cc1C1CCNCC1  inhibition (KARPAS-299; MTT; 0.55556 µg/mL, 72 h): 73.4%
CN1C[C@H](C(=O)N[C@]2(C)O[C@@]3(O)[C@@H]4CCCN4C(=O)[C@H](Cc4ccccc4)N3C2=O)C[C@@H]2c3cccc4[nH]cc(c34)C[C@H]21  EC50 (WI-38; MTT; 72 h): 80000 nM
COC(C)(C)CCC[C@](C)(O)[C@H]1CC[C@]2(C)[C@@H]1[C@H](O)C[C@@H]1[C@@]3(C)CC[C@H](O)C(C)(C)[C@@H]3CC[C@]12C  IC80 (NCI-H358; MTT; 72 h): 81700 nM
CC(C)C[C@H](NC(=O)[C@H](Cc1ccccc1)NC(=O)c1cnccn1)B(O)O  IC50 (KARPAS-299; ATP luminescence): 5.2 nM
Cc1cc(C)cc(COc2cc3c(cc2OCc2cc(C)cc(C)c2)[C@H]2C[C@](O)(Cc4cn(Cc5ccc(Cl)c(Cl)c5)nn4)C[C@H](C)N2CC3)c1  IC50 (ASPC1; MTT): 606 nM
COc1cc(Nc2nccc(-c3cnn4nc(OC)ccc34)n2)cc(C(F)(F)F)c1  IC50 (RERF-LC-MS; ATP luminescence): 590 nM
Cc1ccc(Cn2cc(C[C@@]3(O)C[C@@H]4c5cc(OCc6cc(C)cc(C)c6)c(OCc6cc(C)cc(C)c6)cc5CCN4[C@@H](C)C3)nn2)cc1  IC50 (ASPC1; MTT): 560 nM
